The data set can be described thus: Toxicity liver stage against HepG2, at 10uM. In kind it is cell-based. Also noted: test concentration 10 uM, cell line HepG2-A16-CD81EGFP. The note with it: human, HepG2-A16-CD81EGFP cells; read-out: INHIBITION
In short, it runs like this:
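Uninfected HepG2-A16-CD81EGFP cells, 3 × 10^3 per well, 1536-well, plated on prespotted compound at 10 μM final, parasite-free screening media added to match infected plates; puromycin 10 μM positive, DMSO 0.5% negative; run in parallel with 48 h PbLuc assay at 37 °C, 5% CO2; viability by CellTiter-Glo luminescence, normalized to controls.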
On to `c1ccc(-c2cnc3n2CCNC32CCNCC2)cc1`, for which the cytotoxicity at 10 µM was -2.2%.

For `CC(=O)N1CCN(c2cc(CCNC(=O)C(C)C)nc(C3CC3)n2)CC1`, the cytotoxicity at 10 µM is -21.3%.

Take `Cc1cnn(C2CN(Cc3nc(-c4ccsc4)no3)C2)c1`: the cytotoxicity at 10 µM was -3.88%.

For the molecule `CC1CCCN(S(=O)(=O)NCCCn2ccc3ccccc32)C1` (configuration not stated), the cytotoxicity at 10 µM was 13.6%.

On to `c1nc(C2CCCCO2)ncc1CN1CCOCC1` (configuration not stated), for which the cytotoxicity at 10 µM is -8.45%.

On to `CCOCC1CN(S(=O)(=O)C2CC2)Cc2cnn(C)c21` (configuration not stated), for which the cytotoxicity at 10 µM is -66.8%.

With `CC(C)CCN1CN=C(NS(=O)(=O)c2ccc(F)cc2)NC1`, the cytotoxicity at 10 µM was -3.03%.

`Cc1nc(CN(C)C2CCN(Cc3nc(C4CC4)no3)C2)no1` (configuration not stated): the cytotoxicity at 10 µM is -5.29%.

Consider `Cc1cc2nc(SCC(=O)N3CCCC3)n(C)c(=O)c2[nH]1`, for which the cytotoxicity at 10 µM was 11.1%.

With `CCC(C)NC(=O)CS(=O)(=O)Cc1cc(Cl)ccc1OC` (configuration not stated), the cytotoxicity at 10 µM was determined as 10.8%.

With `c1ncn(CC2CCCN(Cc3csc(-c4ccsc4)n3)C2)n1` (configuration not stated), the cytotoxicity at 10 µM was -9.86%.

Take `O=C(c1ccc(-n2ccnc2)nc1)N1CCN2CCCCC2C1` (configuration not stated): the cytotoxicity at 10 µM is -5.95%.

For the molecule `COC(=O)c1cccc(OCCn2nc(-c3cccs3)oc2=O)c1`, the cytotoxicity at 10 µM was -6.56%.

Take `O=C(Nc1cn[nH]c1)N(CCO)C1CCc2ccccc21` (configuration not stated): the cytotoxicity at 10 µM was -8.74%.

On to `CC(C)=CCCC1(C)CCC(=O)N(CCNc2nc(C)cc(=O)[nH]2)C1` (configuration not stated), for which the cytotoxicity at 10 µM turned out to be 3.18%.

As to `Cc1ccsc1C(=O)N1CC2CC1(C(=O)NCc1ccco1)C2`, the cytotoxicity at 10 µM was -6.43%.

In the case of `CC(C)C(C)N(Cc1ccccn1)Cc1ccco1` (configuration not stated), the cytotoxicity at 10 µM was -1.99%.

Turning to `COCC1c2nnn(C)c2CCN1C(=O)Cc1ccccn1` (configuration not stated), the cytotoxicity at 10 µM was -97.1%.

With `CNc1ccc(CC2CCCN(Cc3c[nH]cn3)C2)nn1` (configuration not stated), the cytotoxicity at 10 µM is -1.71%.

`CC(C)O[C@H]1CN(Cc2cnc3c(-c4ccccc4)cnn3c2)C[C@@H]1O`: the cytotoxicity at 10 µM is 3.45%.

Take `COc1ccc2c(C)c(C(=O)NC3CCCOC3)oc2c1` (configuration not stated): the cytotoxicity at 10 µM was -7.28%.

`Cc1ccnn1CCC(=O)N1CCCC2(C1)NC(=O)c1ccccc1O2` (configuration not stated): the cytotoxicity at 10 µM was -0.776%.

For the molecule `O=S(=O)(c1ccc(Cl)s1)N1CCCC(c2ncc[nH]2)C1` (configuration not stated), the cytotoxicity at 10 µM came to 6.68%.

Consider `CC[C@H]1CN(C(=O)c2cnc(CN3CCCC3)s2)CC[C@@]1(C)O`, for which the cytotoxicity at 10 µM was -16%.

Turning to `CC(=O)N1CCCn2nc(CNS(=O)(=O)N(C)C(C)C)cc2C1`, the cytotoxicity at 10 µM was found to be 3.54%.

For the molecule `O=C(Nc1ccccc1)c1n[nH]c(-n2cnnc2)n1`, the cytotoxicity at 10 µM was found to be 9.37%.

For `O=C1CCC2(CCNCC2)CN1Cc1nnc2ccccn12`, the cytotoxicity at 10 µM was -0.949%.

With `CCN1CC[C@@]2(C(=O)N(C)C)CCN(S(=O)(=O)c3ccccc3)CC[C@@H]12`, the cytotoxicity at 10 µM stood at 1.26%.

Turning to `CC(=O)Nc1nc(C(=O)NC(C)c2cccnc2)cs1` (configuration not stated), the cytotoxicity at 10 µM was -4.21%.

Turning to `COc1cccc(CN2CCN(Cc3ccc4nonc4c3)CC2=O)c1`, the cytotoxicity at 10 µM is -1.98%.

`CCn1nc(C)c(NC(=O)CN2CCN(C(C)=O)CC2)c1C`: the cytotoxicity at 10 µM was -6.67%.

Regarding `COCC(=O)NCc1cc(=O)n2c(n1)CN(C)CCC2`, the cytotoxicity at 10 µM was -103%.

In the case of `N#Cc1cnc(NC2CCN(C(=O)C3CC3)CC2)c(Cl)c1`, the cytotoxicity at 10 µM is -7.32%.

Turning to `Cc1cc(NCCC(=O)NC2CCS(=O)(=O)C2)nc(-c2ccncc2)n1` (configuration not stated), the cytotoxicity at 10 µM was -6.74%.

As to `O=C(Cc1cccs1)N1C[C@@H]2COC[C@]2(COCc2cccnc2)C1`, the cytotoxicity at 10 µM is -2.8%.

With `CCc1csc(CCNC(=O)CC2CCN(C(C)C)CC2)n1`, the cytotoxicity at 10 µM worked out at 6.62%.

Regarding `CC(C(=O)NC1CC1)n1nc(-c2cccs2)cc(N)c1=O` (configuration not stated), the cytotoxicity at 10 µM turned out to be 10.9%.

Regarding `O=C(Cc1ccc(Cl)cc1)N1CCC(O)(C(F)(F)F)C1` (configuration not stated), the cytotoxicity at 10 µM is -12.3%.

On to `CCN(CC)c1ncnc2c(C)nn(CC)c12`, for which the cytotoxicity at 10 µM is -2.01%.

`Cc1cccn2cc(CN3CCCC(c4ccn[nH]4)C3)nc12` (configuration not stated): the cytotoxicity at 10 µM was -5.95%.

With `CC(C)(C)NC[C@@H]1CCC[C@@H]2CN(Cc3csnn3)C[C@@H]21`, the cytotoxicity at 10 µM was -134%.

`CCN(CC)c1ccc(NC(=O)N2CCc3sccc3C2)cn1`: the cytotoxicity at 10 µM was -5%.

Regarding `COc1ccc(N2CCC(NC(=O)c3sccc3C)CC2)cc1`, the cytotoxicity at 10 µM is -2.28%.

Take `COc1ccc(F)cc1NC(=O)NCC1(C)COC1`: the cytotoxicity at 10 µM was found to be 6.26%.

For `Cc1ncc(CN(C)CCO)c2cc(C(=O)c3ccc(Br)cc3)oc12`, the cytotoxicity at 10 µM is -0.227%.

For the molecule `CN(C)CCn1ccc2cc(NC(=O)NCc3ncnn3C)ccc21`, the cytotoxicity at 10 µM was -6.52%.

On to `COc1cccc(OCC(=O)NS(=O)(=O)c2ccc(Br)s2)c1`, for which the cytotoxicity at 10 µM was -16.1%.

As to `Cc1ccc(O)c(CN(Cc2ccccc2)Cc2nccs2)n1`, the cytotoxicity at 10 µM is 0.31%.

Turning to `O=c1[nH]c2ccccc2c(=O)n1Cc1nnnn1C1CC1`, the cytotoxicity at 10 µM is -16.1%.

As to `CCC1COCCN1C(=O)NCc1nccn1CCc1ccccc1` (configuration not stated), the cytotoxicity at 10 µM was determined as 4.42%.

Turning to `O=C(CN1CCOC1=O)N1CCC2(CCc3ccccc32)CC1`, the cytotoxicity at 10 µM was -15.8%.

For `COCC(C)N1CCc2onc(-c3ccc(F)c(F)c3)c2C1` (configuration not stated), the cytotoxicity at 10 µM was -4.31%.

In the case of `COc1c(CNC2CCCc3ccccc32)c(C)nn1C` (configuration not stated), the cytotoxicity at 10 µM was -0.808%.

For the molecule `Cc1ncsc1C(=O)N1CCn2nc(CN3CCSCC3)cc2C1`, the cytotoxicity at 10 µM was -51%.

Consider `NC(=O)C1CCN(C(=O)c2ccn(-c3cccc(F)c3)n2)C1` (configuration not stated), for which the cytotoxicity at 10 µM is -3.05%.

On to `CC(C)c1nnc2n1CCN(C(=O)c1ccc(OCC(N)=O)cc1)C2`, for which the cytotoxicity at 10 µM was -4.84%.

Turning to `CN(C)C[C@H]1C[C@@H](CO)CN(C(=O)c2cc(=O)[nH]c3cc(F)ccc23)C1`, the cytotoxicity at 10 µM is -4.16%.

With `CN(C)[C@@H]1CN(Cc2cnn(C)c2)[C@@H]2COC[C@H]12`, the cytotoxicity at 10 µM came out at 7.37%.

Regarding `CC(C)c1noc(OCc2cccc(S(=O)(=O)N(C)C)c2)n1`, the cytotoxicity at 10 µM was -45.9%.

On to `CN(CC(=O)Nc1ccncc1)C1CCCN(c2cccnn2)C1` (configuration not stated), for which the cytotoxicity at 10 µM is -3.44%.

In the case of `CN1CCCC(c2cccc(CCC(N)=O)n2)C1` (configuration not stated), the cytotoxicity at 10 µM turned out to be 2.9%.

Take `CC(C)c1nc2c(n1C)CCN(Cc1nc(-c3ccoc3)no1)C2`: the cytotoxicity at 10 µM is -2.06%.

As to `O=C(C1CC1)N1C[C@H]2CCCN(S(=O)(=O)c3ccc(Cl)s3)[C@H]2C1`, the cytotoxicity at 10 µM is 8.26%.

As for `Cc1nc(CN2CCC(c3ccnn3CCO)CC2)oc1C`, the cytotoxicity at 10 µM is -15.9%.

As for `COc1ccc(OC)c(-n2cnnc2C)c1`, the cytotoxicity at 10 µM amounted to 1.24%.

Consider `O=C(NCc1ccccc1CN1CCC(O)CC1)Nc1ccccc1`, for which the cytotoxicity at 10 µM was determined as 7.77%.

As to `Cn1c(=O)n(C)c2cc(C3SCC(=O)Nc4ccsc43)ccc21` (configuration not stated), the cytotoxicity at 10 µM amounted to 4.49%.

Regarding `CCN(Cc1ccc2c(c1)OCCO2)C(=O)NCc1cc[nH]n1`, the cytotoxicity at 10 µM stood at 1.54%.

Take `CN(CCN1CCCCCC1)Cc1cnc(N)nc1`: the cytotoxicity at 10 µM was determined as 0.993%.

For `Cc1cc(NC(=O)CN2CCOC(Cn3cccn3)C2)n(C)n1` (configuration not stated), the cytotoxicity at 10 µM came to 5.56%.

In the case of `O=C(O)c1cccc(S(=O)(=O)N2CCOc3ccccc32)c1`, the cytotoxicity at 10 µM is -5.92%.

On to `c1cnc(N2CCN(CCn3ccnc3-c3c[nH]cn3)CC2)nc1`, for which the cytotoxicity at 10 µM came to 2.14%.

Take `CNC(=O)CN1C(=O)CCC12CCCN(Cc1cccc(F)c1)C2` (configuration not stated): the cytotoxicity at 10 µM is -5.51%.

As to `Cc1nc(C)n(CC2CN(CC(=O)NC3CCCC3)CCO2)n1` (configuration not stated), the cytotoxicity at 10 µM was -4.83%.

On to `CC(C)c1nnc2n1CCN(C(=O)c1ccc3c(c1)NC(=O)CO3)C2`, for which the cytotoxicity at 10 µM is 7.07%.

`O=C(NCc1ccccc1Cn1ccnc1)N1CCSCC1`: the cytotoxicity at 10 µM is 3.9%.

With `O=C([C@@H]1C[C@@H]2CCN(c3cccc(F)c3)C[C@H]2O1)N1CCCC1`, the cytotoxicity at 10 µM is -1.34%.

For `COC(=O)CN(C(=O)c1cc(C)c(F)cc1F)c1cccc(C)n1`, the cytotoxicity at 10 µM came to 6.9%.

For `OC(COCc1ccccc1)CSc1nnc(C2CC2)n1C1CC1` (configuration not stated), the cytotoxicity at 10 µM worked out at 4.93%.

Consider `CCC(C(=O)NC1CCCC1)n1ccc2ncccc2c1=O` (configuration not stated), for which the cytotoxicity at 10 µM was determined as 4.2%.

With `COc1cccn(CC(=O)N(C)CCCOc2c(C)cccc2C)c1=O`, the cytotoxicity at 10 µM turned out to be 5.27%.

On to `CNc1ncc(CN(C)c2nccc(CCC(F)(F)F)n2)cn1`, for which the cytotoxicity at 10 µM is -16.3%.

As to `COc1ccc(NC(=O)c2cccc(CN3CCCC3C)c2)cc1OC` (configuration not stated), the cytotoxicity at 10 µM was determined as 0.636%.

As to `CC(C)S(=O)(=O)CCN1CCN(C(C#N)c2ccccc2)CC1` (configuration not stated), the cytotoxicity at 10 µM amounted to 0.401%.

Consider `CC(C)OCCCN(Cc1ccncc1)Cc1cc(F)ccc1F`, for which the cytotoxicity at 10 µM is -29.2%.

As for `CC(C)NC1CCc2c(ccc(=O)n2CCN2CCCC2=O)C1` (configuration not stated), the cytotoxicity at 10 µM is 9.52%.

On to `COCCN1CCCC(c2nccnc2Nc2nc(C)cs2)C1` (configuration not stated), for which the cytotoxicity at 10 µM was -7.16%.

Regarding `O=C(NCc1nccs1)N1CCOC(c2ccccc2Cl)C1` (configuration not stated), the cytotoxicity at 10 µM was -3.67%.

With `c1ccc(CN2CC[C@H]3[C@H]2CCN3c2ncccn2)nc1`, the cytotoxicity at 10 µM turned out to be 1.24%.

For the molecule `CS(=O)(=O)c1cccc(OCC(=O)N2CCCC2c2ccccc2Cl)c1` (configuration not stated), the cytotoxicity at 10 µM was 4.36%.

With `CCn1ccnc1CN1CCN(Cc2ccc(C#N)cc2)CC1`, the cytotoxicity at 10 µM is -9.62%.

In the case of `Cc1nccn1CC1CCCN(S(=O)(=O)c2cnn(C)c2)C1` (configuration not stated), the cytotoxicity at 10 µM stood at 8.58%.

With `CN(Cc1cnccn1)C(=O)c1ccc(CSc2nnc[nH]2)o1`, the cytotoxicity at 10 µM stood at 1.22%.

As for `CCN1CC2(CCN(C(=O)C(C)Oc3ccc(F)cc3Cl)CC2)CC1=O` (configuration not stated), the cytotoxicity at 10 µM is -2.98%.

For the molecule `Cc1cn2c(n1)CCC(NC(=O)c1cc[nH]n1)C2` (configuration not stated), the cytotoxicity at 10 µM is -8.06%.

Consider `CCc1nnc2n1CCN(C(=O)c1nc(-c3ccco3)sc1C)C2`, for which the cytotoxicity at 10 µM was -1.19%.

With `Cc1cc(-c2nn(C)c(Cl)c2CN2Cc3ccccc3C(O)C2)no1` (configuration not stated), the cytotoxicity at 10 µM amounted to 4.1%.
